# Beta2AR agonist = beta2AR agonists driving receptor internalization, primary screen, cell-based, FAP fluorogen, flow cytometry | 0.43% of 340,000 active | AID 504454, 2011 | Am2.2-beta2AR cells | Beta-2 adrenergic receptor (Homo sapiens), P07550 | response, % (concentration not given with the values);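 active = response above a set limit, near 3 SD of response in nonfluorescent compounds, cut at about 42% in these data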
# APJ ag = agonists of human apelin receptor APJ, primary screen, CHO-K1 cells, PathHunter beta-arrestin, luminescence; 0.11% of 330,000 active; 0% DMSO wells, 100% apelin; P35414; AID 2520, 2010; activation, % at 20 µM;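 active = activation more than six SD over the plate average, tested at 20 µM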
#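 assay system = CHO-K1 APJ beta-arrestin complementation cell line | input = cell density 1000 per well | dosing = compound 20 µM once, DMSO 1% | timing = compound 90 min 25 °C, reagent 1 h | measured by = luminescence from split beta-galactosidase complementation, Galacton Star/Emerald II substrate | read-out basis = APJ agonist activity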
# APJ antag = antagonists of human apelin receptor APJ, primary screen, CHO-K1 cells, beta-arrestin complementation, luminescence; P35414; inhibition, % at 20 µM; 0.32% of 330,000 active; AID 2521, 2010;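 active = inhibition above about 40% at 20 µM, limit read from the data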;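 note: cells challenged with 10 nM apelin-13 agonist together with compound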
# EBI2 block = EBI2 receptor antagonists, beta-arrestin recruitment, primary screen, cell-based, luminescence, 7a,25-OHC stimulation, uHTS. G-protein coupled receptor 183 (Homo sapiens), P32249. inhibition, % at 5 µM. 0.81% of 360,000 active. AID 651636, 2012. 7a,25-OHC stimulated; in the data active = inhibition above about 38%;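 note: enzyme fragment complementation signal reports receptor beta-arrestin coupling in cells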
# CCR6 antagonist = CCR6 receptor antagonists, primary screen, cell-based, CHO-K1, luminescence, beta-arrestin, uHTS; AID 493098, 2011; inhibition, % at 20 µM; C-C chemokine receptor type 6 (Homo sapiens), P51684; 0.49% of 340,000 active; CHO-K1 CCR6 PathHunter beta-arrestin, CCL20-stimulated;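 active = compounds whose inhibition of the agonist-driven luminescence signal at 20 µM reaches about 50%, limit read from the data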;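 note: cells stimulated with CCL20 at 14 nM final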
# Target sequence (P51684 whole entry, looked up): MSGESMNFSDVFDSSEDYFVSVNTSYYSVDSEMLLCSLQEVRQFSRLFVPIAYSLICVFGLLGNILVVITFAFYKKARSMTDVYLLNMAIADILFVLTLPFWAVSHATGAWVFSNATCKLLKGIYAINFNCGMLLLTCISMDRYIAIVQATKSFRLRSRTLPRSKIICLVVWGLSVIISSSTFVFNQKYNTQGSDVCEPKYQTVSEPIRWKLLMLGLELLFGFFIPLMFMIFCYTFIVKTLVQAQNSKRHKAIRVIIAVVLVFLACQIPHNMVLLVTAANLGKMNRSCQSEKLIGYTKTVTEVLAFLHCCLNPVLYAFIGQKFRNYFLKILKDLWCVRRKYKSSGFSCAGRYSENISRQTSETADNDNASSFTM
# CXCR6 inh = CXCR6 receptor inhibitors, primary screen, cell-based, beta-arrestin, luminescence, CHO-K1 PathHunter, 1536-well. C-X-C chemokine receptor type 6 (Homo sapiens), O00574. inhibition, % at 20 µM. 0.36% of 360,000 active; in the data active = inhibition above about 34%, passing the limit was not always enough;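 note: antagonist mode with CXCL16 agonist at 10 nM final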
# EBI2 conf = EBI2 antagonist hit retest, beta-arrestin, confirmation, cell-based, single concentration, luminescence, 7a,25-OHC stimulation; shares compounds with EBI2 block; 7a,25-OHC antagonism; inhibition, % at 5 µM; 29% of 2,400 active; AID 651997, 2013;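 active = inhibition of at least 50%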
# EBI2 ag = EBI2 agonist activity of antagonist hits, confirmation, counter-screen for EBI2 antagonist project, cell-based, single concentration, agonist mode, luminescence; 2,400 tested, under 10 active; EBI2-expressing cells, 60 min; 0% vehicle, 100% 7α,25-dihydroxycholesterol control; shares compounds with EBI2 block; activation, % at 5 µM;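 active = activation of at least 50%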
# bGal counter = E. coli beta-galactosidase enzyme inhibition, confirmation, counter-screen for EBI2 antagonist project, biochemical, luminescence, single concentration. 1% of 2,400 active. shares compounds with EBI2 block. inhibition, % at 5 µM. purified beta-galactosidase, luminescent Galacton Star, 15 min;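 active = replicate-average signal at least 3 plate SD below neutral wells, shown as high inhibition, flagging enzyme-inhibiting false positives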;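 note: higher means stronger loss of beta-gal luminescence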
# Hits are given with their value; i = inactive; nt = no result given. A selection: hits, their analogues and other compounds. The true share with any hit is near 1.8%.
SMILES,Beta2AR agonist,APJ ag,APJ antag,EBI2 block,CCR6 antagonist,CXCR6 inh,EBI2 conf,EBI2 ag,bGal counter
CC1(C(=O)NS(=O)(=O)c2ccc3c(c2)CCO3)CCN1C(=O)c1ccccc1CCc1ccccc1 (configuration not stated),nt,nt,nt,i,nt,i,nt,nt,nt
O=C(/C=C/c1ccc([N+](=O)[O-])cc1)N1CCN(c2ccccc2F)CC1,i,i,i,68,i,i,i,i,i
CCCCNc1c(-c2ccc(OC)c(Sc3ccc(OC)cc3)c2)nc2cnccn12,i,i,i,i,i,i,nt,nt,nt
Cc1ccc(Oc2ccc(Oc3ccc(C)cc3)nn2)cc1,i,i,i,92,i,i,89,i,i
CC(C)COC(=O)N1CCCCC1c1cc(C(=O)NCc2ccccc2)no1 (configuration not stated),nt,nt,nt,i,nt,i,nt,nt,nt
OC(COc1ccc2cc(Br)ccc2c1)CN1CCN(c2ccccn2)CC1 (configuration not stated),i,i,i,82,i,i,i,i,i
COc1cccc(C(C(=O)NC2CCCCC2)N(C(=O)c2cccs2)c2ccc3c(c2)OCO3)c1 (configuration not stated),i,i,i,48,i,i,i,i,i
COc1ccccc1N1CCN(C(=O)c2oc3cc(C)c(C)cc3c2C)CC1,i,nt,nt,59,i,i,i,i,i
CC(C)Oc1cc(F)ccc1-c1cc(C(=O)Nc2ccc(C(C)C)cc2)[nH]n1,nt,nt,nt,54,nt,i,i,i,i
O=[N+]([O-])c1c(NCCCO)cc(N2CCCCCC2)c2nonc12,i,i,i,i,i,i,nt,nt,nt
